Data from ChEMBL document CHEMBL3046951, “Volatile constituents from the leaves of Callicarpa japonica Thunb. and their antibacterial activities” (2004).

Assays:
[1] = system: Salmonella typhimurium; experiment: Antimicrobial activity against Salmonella enterica subsp. enterica serovar Typhimurium ATCC 14028 assessed as growth inhibition rate at 3.64 mg/l after 72 hr by spectrophotometry; assay type: functional; conditions: ATCC 14028, 72 h, read-out: GI
Procedure, shortened: (§1)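 Salmonella Typhimurium ATCC 14028 grown in nutrient broth at 30 °C, precultured 24 h, then subcultured 1:100 for 18 h before testing. Single volatile compounds (>95% pure) were added. OD was read every 24 h over 72 h in a Bioscreen C, with 10% Tween 80 as the comparison control.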

[2] = system: Listeria monocytogenes; experiment: Antimicrobial activity against Listeria monocytogenes ATCC 19111 assessed as growth inhibition rate at 3.64 mg/l after 72 hr by spectrophotometry; assay type: functional; conditions: ATCC 19111, 72 h, read-out: GI
Procedure, shortened: (§2)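 L. monocytogenes was grown at 30 °C in tryptic soy broth, subcultured for 18 h, and exposed to pure volatile compounds (>95% purity). Growth was followed by Bioscreen C optical density every 24 h for 72 h against a 10% Tween 80 control.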

[3] = system: Staphylococcus aureus; experiment: Antimicrobial activity against Staphylococcus aureus ATCC 25923 assessed as growth inhibition rate at 3.64 mg/l after 72 hr by spectrophotometry; assay type: functional; conditions: ATCC 25923, 72 h, read-out: GI
[4] = system: Bacillus cereus; experiment: Antimicrobial activity against Bacillus cereus ATCC 11778 assessed as growth inhibition rate at 3.64 mg/l after 72 hr by spectrophotometry; assay type: functional; conditions: ATCC 11778, 72 h, read-out: GI
Procedure, shortened: (§3)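 Pure volatile compounds (purity >95%; one at 90%) were tested against B. cereus ATCC 11778. The strain was grown at 30 °C in nutrient broth for 24 h, then subcultured for 18 h. Optical density was read in a Bioscreen C every 24 h for 72 h, with 10% Tween 80 as the control.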

[5] = system: Escherichia coli; experiment: Antimicrobial activity against Escherichia coli O157:H7 ATCC 43894 assessed as growth inhibition rate at 3.64 mg/l after 72 hr by spectrophotometry; assay type: functional; conditions: O157:H7 ATCC 43894, 72 h, read-out: GI
[6] = system: Vibrio parahaemolyticus; experiment: Antimicrobial activity against Vibrio parahaemolyticus ATCC 33844 assessed as growth inhibition rate at 3.64 mg/l after 72 hr by spectrophotometry; assay type: functional; conditions: ATCC 33844, 72 h, read-out: GI
[7] = system: Listeria monocytogenes; experiment: microbe, parasite or virus in culture; conditions: ATCC 19111, 72 h, read-out: GI
[8] = system: Staphylococcus aureus; experiment: microbe, parasite or virus in culture; conditions: ATCC 25923, 72 h, read-out: GI
[9] = system: Bacillus cereus; experiment: microbe, parasite or virus in culture; conditions: ATCC 11778, 72 h, read-out: GI
[10] = system: Salmonella typhimurium; experiment: microbe, parasite or virus in culture; conditions: Salmonella enterica, ATCC 14028, 72 h, read-out: GI
[11] = system: Vibrio parahaemolyticus; experiment: microbe, parasite or virus in culture; conditions: ATCC 33844, 72 h, read-out: GI
[12] = system: Escherichia coli; experiment: microbe, parasite or virus in culture; conditions: O157:H7 ATCC 43894, 72 h, read-out: GI
[13] = system: Salmonella typhimurium; experiment: Antimicrobial activity against Salmonella enterica subsp. enterica serovar Typhimurium ATCC 14028 assessed as growth inhibition rate at 1.44 mg/l after 72 hr by spectrophotometry; assay type: functional; conditions: ATCC 14028, 72 h, read-out: GI; procedure, shortened: as §1
[14] = system: Staphylococcus aureus; experiment: Antimicrobial activity against Staphylococcus aureus ATCC 25923 assessed as growth inhibition rate at 1.44 mg/l after 72 hr by spectrophotometry; assay type: functional; conditions: ATCC 25923, 72 h, read-out: GI
[15] = system: Vibrio parahaemolyticus; experiment: Antimicrobial activity against Vibrio parahaemolyticus ATCC 33844 assessed as growth inhibition rate at 1.44 mg/l after 72 hr by spectrophotometry; assay type: functional; conditions: ATCC 33844, 72 h, read-out: GI
[16] = system: Bacillus cereus; experiment: Antimicrobial activity against Bacillus cereus ATCC 11778 assessed as growth inhibition rate at 1.44 mg/l after 72 hr by spectrophotometry; assay type: functional; conditions: ATCC 11778, 72 h, read-out: GI; procedure, shortened: as §3
[17] = system: Listeria monocytogenes; experiment: Antimicrobial activity against Listeria monocytogenes ATCC 19111 assessed as growth inhibition rate at 1.44 mg/l after 72 hr by spectrophotometry; assay type: functional; conditions: ATCC 19111, 72 h, read-out: GI; procedure, shortened: as §2
[18] = system: Escherichia coli; experiment: Antimicrobial activity against Escherichia coli O157:H7 ATCC 43894 assessed as growth inhibition rate at 1.44 mg/l after 72 hr by spectrophotometry; assay type: functional; conditions: O157:H7 ATCC 43894, 72 h, read-out: GI

CCc1ccco1
inhibition of growth at 3.64 µg/mL [1]: 1.6%
inhibition of growth at 3.64 µg/mL [2]: 0%
inhibition of growth at 3.64 µg/mL [3]: 4.3%
inhibition of growth at 3.64 µg/mL [4]: 0%
inhibition of growth at 3.64 µg/mL [5]: 0%
inhibition of growth at 3.64 µg/mL [6]: 2.3%

CCO [ALCOHOL]
inhibition of growth at 104.72 µg/mL [7]: 0%
inhibition of growth at 104.72 µg/mL [8]: 3.2%
inhibition of growth at 104.72 µg/mL [9]: 0%
inhibition of growth at 104.72 µg/mL [10]: 3.4%
inhibition of growth at 104.72 µg/mL [11]: 3.9%
inhibition of growth at 104.72 µg/mL [12]: 2%

CCOC(C)=O [ETHYL ACETATE]
inhibition of growth at 1.44 µg/mL [13]: 9.3%
inhibition of growth at 1.44 µg/mL [14]: 6.6%
inhibition of growth at 1.44 µg/mL [15]: 4.5%
inhibition of growth at 1.44 µg/mL [16]: 0%
inhibition of growth at 1.44 µg/mL [17]: 0%
inhibition of growth at 1.44 µg/mL [18]: 0%
